In the library only some 3.7% were active in any assay of this set; here they are far more common.
hERG protect – hERG rescue from dofetilide block, primary screen, cell-based, CHO-hERG, FluxOR thallium flux, dofetilide IC70; Voltage-gated inwardly rectifying potassium channel KCNH2 (Homo sapiens), Q12809; dofetilide IC70 present; activation (rescue from dofetilide block), less the hit threshold, % at 10 µM; 310,000 compounds, 0.51% hits;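 active = activation above the mean of controls blocked by dofetilide plus 5 SD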;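 note: thallium influx through hERG after potassium depolarization seen as dye fluorescence rise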
Kir21 inh – inhibitors of mouse Kir2.1 inward-rectifier potassium channel. AID 1672, 2009. 310,000 compounds, 0.85% hits. B-score at 10 µM. Inward rectifier potassium channel 2 (Mus musculus), P35561. HEK293-Kir2.1, FluxOR thallium flux fluorescence; hits give low values;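 active = fluorescence ratio B-score at or below minus 3 SD of library scores, with starting-brightness B-score within 2 SD, cut at about -4.2 in these data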;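 note: channel flux triggered by added potassium and thallium sulfate stimulus; B-score of peak minus minimum fluorescence over baseline after thallium stimulus; more negative B-score means stronger Kir2.1 block with less thallium influx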
KCNQ1 block – inhibitors of human KCNQ1 channel, primary screen, cell-based, thallium flux, high-throughput; Potassium voltage-gated channel subfamily KQT member 1 (Homo sapiens), P51787; B-score at 10 µM; 310,000 compounds, 1.3% hits; CHO-K1 KCNQ1, FluxOR thallium flux fluorescence; hits give high values;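 active = compounds whose thallium flux B-score, printed positive for inhibition, exceeds three library SD while starting fluorescence stays within three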;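 note: channel opened by potassium depolarization with thallium stimulus after 20 min compound exposure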
KCNK9 inh – KCNK9 potassium channel inhibitors, primary screen, HEK293 cells, thallium flux. AID 488922, 2010. FluxOR thallium flux fluorescence; hits give low values. B-score at 10 µM. 310,000 compounds, 1.2% hits. Potassium channel subfamily K member 9 (Homo sapiens), Q9NPC2;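 active = ratio B-score over 3 SD below the library mean, with starting fluorescence within 5 SD of its mean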;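 note: negative B-score means less thallium flux so channel inhibition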
KCNK3 inh – human KCNK3 channel inhibitors, primary screen, CHO cells, FluxOR thallium flux, B-score; 340,000 compounds, 0.84% hits; FluxOR fluorescence; hits give low values; Potassium channel subfamily K member 3 (Homo sapiens), O14649; B-score at 10 µM;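 active = B-score under library mean minus 4 SD, starting fluorescence ratio at most library mean plus 5 SD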;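 note: more negative B-score means stronger inhibition of thallium flux through KCNK3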
Target sequence (O14649 whole entry, looked up): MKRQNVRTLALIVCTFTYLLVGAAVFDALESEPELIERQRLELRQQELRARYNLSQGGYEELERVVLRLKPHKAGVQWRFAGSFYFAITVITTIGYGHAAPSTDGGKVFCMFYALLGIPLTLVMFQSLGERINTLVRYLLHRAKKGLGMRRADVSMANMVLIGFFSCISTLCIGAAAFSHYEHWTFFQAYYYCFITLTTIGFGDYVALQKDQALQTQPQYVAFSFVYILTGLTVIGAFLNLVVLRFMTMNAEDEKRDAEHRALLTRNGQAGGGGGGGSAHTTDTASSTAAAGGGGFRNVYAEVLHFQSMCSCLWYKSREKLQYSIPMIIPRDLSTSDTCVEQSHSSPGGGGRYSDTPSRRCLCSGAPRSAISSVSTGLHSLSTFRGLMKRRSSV
KCNQ1 act – potentiators or activators of KCNQ1 channel, primary screen, cell-based, thallium flux, high-throughput. B-score at 10 µM. 310,000 compounds, 0.35% hits. CHO-K1 KCNQ1, thallium flux FluxOR fluorescence; hits give high values;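 active = fluorescence ratio B-score, a plate-corrected score, at least three library SD, with initial intensity B-score within 5 SD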
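System: Stable KCNQ1 CHO-K1 line | Incubation: 90 min dye loading and 20 min compound exposure, both at room temperature | Measure: Ratio B score | Medium: Assay buffer for compound exposure, DMSO matched across wells | Compound dosing: Single-concentration screen | Probe or stimulus: K+/Tl+ depolarizing stimulus | Measured by: Kinetic FluxOR fluorescence, 10 s baseline plus 110 s post-stimulus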
Starred values were filed as active, the others as inactive.

Results for Cc1cc(N2CCCCC2)ccc1C=C1C(=O)N(C)C(=S)N(C)C1=O ?
hERG protect: -9; Kir21 inh: -0.43; KCNQ1 block: inactive; KCNK9 inh: inactive; KCNK3 inh: inactive; KCNQ1 act: inactive

What do the screens show for `CC(C)(C)n1cc(C(=O)c2ccc3ccccc3c2O)cn1`?
hERG protect: -11; Kir21 inh: -0.01; KCNQ1 block: inactive; KCNK9 inh: inactive; KCNK3 inh: inactive; KCNQ1 act: inactive

What do the screens show for `CC(Cc1ccccc1)NC(=O)/C=C/C(=O)O` (stereo unspecified)?
hERG protect: -2; Kir21 inh: -0.3; KCNQ1 block: inactive; KCNK9 inh: inactive; KCNK3 inh: inactive; KCNQ1 act: inactive

How did CCCCCCOc1ccc(CN2CCN(C)CC2)cc1 do in these assays?
hERG protect: -12; Kir21 inh: -4.8*; KCNQ1 block: inactive; KCNK9 inh: inactive; KCNK3 inh: inactive; KCNQ1 act: inactive

Results for N#CC(C#N)=Cc1ccc(-c2ccccc2)o1 ?
hERG protect: -22; Kir21 inh: -1.3; KCNQ1 block: 7*; KCNK9 inh: inactive; KCNQ1 act: inactive

Results for CCOP(=S)(OCC)c1ccc(N(C)C)cc1 ?
hERG protect: 1; Kir21 inh: -0.02; KCNQ1 block: inactive; KCNK9 inh: inactive; KCNK3 inh: inactive; KCNQ1 act: 9*

How did CC(C)c1onc(C(=O)N2CCC3(CC2)OCCO3)c1[N+](=O)[O-] do in these assays?
hERG protect: -5; Kir21 inh: -0.04; KCNQ1 block: inactive; KCNK9 inh: inactive; KCNK3 inh: inactive; KCNQ1 act: inactive

How did O=C(Nc1ccc(Cl)cc1C(=O)c1ccccc1)c1ccc(Br)o1 do in these assays?
hERG protect: -4; Kir21 inh: -0.11; KCNQ1 block: inactive; KCNK9 inh: inactive; KCNK3 inh: inactive; KCNQ1 act: inactive

Results for CN1CCN(c2ccc([N+](=O)[O-])c3no[n+]([O-])c23)CC1 ?
hERG protect: -36; Kir21 inh: -6.6; KCNQ1 block: 10*; KCNK9 inh: inactive; KCNK3 inh: inactive; KCNQ1 act: inactive

How did O=C(O)Cn1cc(/C=C2\C(=O)NC(=O)N(c3ccc(Cl)cc3)C2=O)c2ccccc21 do in these assays?
hERG protect: -5; Kir21 inh: -0.83; KCNQ1 block: inactive; KCNK9 inh: inactive; KCNK3 inh: inactive; KCNQ1 act: inactive

How did CCOC(=O)c1cccc(-[n+]2c(-c3ccccc3)cc(-c3ccccc3)cc2-c2ccccc2)c1 do in these assays?
hERG protect: -38; Kir21 inh: -11*; KCNQ1 block: 13*; KCNK9 inh: inactive; KCNK3 inh: inactive; KCNQ1 act: inactive

What do the screens show for `CCCOC(=O)c1ccc(-[n+]2c(-c3ccccc3)cc(-c3ccccc3)cc2-c2ccccc2)cc1`?
hERG protect: -36; Kir21 inh: -11*; KCNQ1 block: 12*; KCNK9 inh: -7.7*; KCNK3 inh: inactive; KCNQ1 act: inactive

Results for [O-]c1ccccc1-[n+]1c(-c2ccccc2)cc(-c2ccccc2)cc1-c1ccccc1 ?
hERG protect: -41; Kir21 inh: -9.7*; KCNQ1 block: 6*; KCNK9 inh: -7.4*; KCNK3 inh: inactive; KCNQ1 act: inactive

What do the screens show for `CCCNC(=O)N1[C@H]2CC[C@@H]1C(C(=O)OC)=C(c1ccc(S(C)(=O)=O)cc1)C2`?
hERG protect: -3; Kir21 inh: 0.2; KCNQ1 block: inactive; KCNK9 inh: inactive; KCNK3 inh: inactive; KCNQ1 act: inactive

Results for C[n+]1c(-c2ccccc2)cc(-c2ccc(Cl)cc2)cc1-c1ccccc1 ?
hERG protect: -23; Kir21 inh: -3.2; KCNQ1 block: inactive; KCNK9 inh: inactive; KCNK3 inh: inactive; KCNQ1 act: inactive

Results for CN1CC(C(=O)c2ccc(Cl)cc2)C(c2ccc(Cl)cc2Cl)C1 (stereo unspecified) ?
hERG protect: -16; Kir21 inh: -5*; KCNQ1 block: inactive; KCNK9 inh: inactive; KCNK3 inh: inactive; KCNQ1 act: inactive

What do the screens show for `C1CCC2S[C@H]3CCCCC3NC2C1` (stereo partly specified)?
hERG protect: 5.3*; Kir21 inh: 0.29; KCNQ1 block: inactive; KCNK9 inh: inactive; KCNK3 inh: inactive; KCNQ1 act: inactive

Results for O=c1c(C=NCCN2CCNCC2)c(O)n(C2CCCCC2)c(=O)n1C1CCCCC1 ?
hERG protect: -10; Kir21 inh: -2.9; KCNQ1 block: inactive; KCNK9 inh: inactive; KCNK3 inh: inactive; KCNQ1 act: 11*

What do the screens show for `CC1(C)C(C(=O)N2CCN(c3ccc(Cl)cc3)CC2)C1(C)C`?
hERG protect: -7; Kir21 inh: 1.3; KCNQ1 block: inactive; KCNK9 inh: inactive; KCNK3 inh: inactive; KCNQ1 act: inactive

Results for CN1CCN(Cc2ccc3ccccc3c2)CC1 ?
hERG protect: -4; Kir21 inh: 0.63; KCNQ1 block: inactive; KCNK9 inh: inactive; KCNK3 inh: inactive; KCNQ1 act: inactive

What do the screens show for `CCCCCn1c(=O)c(C(=O)Nc2cccc(C)n2)c(O)c2ccccc21`?
hERG protect: -4; Kir21 inh: -1.5; KCNQ1 block: inactive; KCNK9 inh: inactive; KCNK3 inh: inactive; KCNQ1 act: inactive

How did COc1ccc2c(c1)/C(=C/c1cnc[nH]1)C(=O)N2 do in these assays?
hERG protect: 1; Kir21 inh: 0.57; KCNQ1 block: inactive; KCNK9 inh: inactive; KCNK3 inh: inactive; KCNQ1 act: 8*

What do the screens show for `CN(C)c1ccc(-[n+]2c(-c3ccccc3)cc(-c3ccccc3)cc2-c2ccccc2)cc1`?
hERG protect: -35; Kir21 inh: -15*; KCNQ1 block: 12*; KCNK9 inh: inactive; KCNK3 inh: -9*; KCNQ1 act: inactive

Results for Cc1cc([N+](=O)[O-])c(Cl)cc1NC(=O)C(C)C ?
hERG protect: -4; Kir21 inh: -0.99; KCNQ1 block: inactive; KCNK9 inh: inactive; KCNK3 inh: inactive; KCNQ1 act: inactive

How did CCCCCCCn1c(=O)c(C(=O)Nc2cnccn2)c(O)c2ccccc21 do in these assays?
hERG protect: -15; Kir21 inh: -1.7; KCNQ1 block: inactive; KCNK9 inh: inactive; KCNK3 inh: inactive; KCNQ1 act: inactive

What do the screens show for `COc1ccc(CNCCc2c(C)[nH]c3ccc(OC(F)(F)F)cc23)c(OC)c1`?
hERG protect: -20; Kir21 inh: -6.9*; KCNQ1 block: inactive; KCNK9 inh: inactive; KCNK3 inh: inactive; KCNQ1 act: inactive
